Test results taken from ChEMBL document CHEMBL1926593, “Studies on the synthesis and antibacterial activity of 3,6-disubstituted 1,2,4-triazolo[3,4-b]1,3,4-thiadiazoles” (2012).
≈ marks a conversion by molar mass, not a printed value. Calls of active or inactive are those of the source. The rule behind the calls is not given here.

Key:
Bacillus cereus [1] = experiment: Ratio of cefuroxime MIC to compound MIC for drug-sensitive Bacillus cereus ATCC 10876 by broth microdilution method; format: functional
Micrococcus luteus = experiment: Antibacterial activity against drug-sensitive Micrococcus luteus ATCC 10240 by broth microdilution method; format: functional
Procedure, shortened: (§1)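 Broth microdilution per CLSI recommendation. MIC is the lowest concentration with no visible growth. MBC is the lowest concentration giving >99.9% reduction in CFU of the initial inoculum. Ampicillin, cefuroxime and vancomycin served as reference agents.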

Bacillus cereus [2] = experiment: Antibacterial activity against drug-sensitive Bacillus cereus ATCC 10876 by broth microdilution method; format: functional; procedure, shortened: as §1
Klebsiella pneumoniae = experiment: Antibacterial activity against drug-sensitive Klebsiella pneumoniae ATCC 13883 by broth microdilution method; format: functional, organism-based; procedure, shortened: as §1
Escherichia coli = experiment: Antibacterial activity against drug-sensitive Escherichia coli ATCC 25922 by broth microdilution method; format: functional, organism-based; procedure, shortened: as §1
Bacillus subtilis [3] = experiment: Antibacterial activity against drug-sensitive Bacillus subtilis ATCC 6633 by broth microdilution method; format: functional; procedure, shortened: as §1
Proteus mirabilis = experiment: Antibacterial activity against drug-sensitive Proteus mirabilis ATCC 12453 by broth microdilution method; format: functional, organism-based; procedure, shortened: as §1
Bacillus cereus [4] = experiment: Ratio of ampicillin MIC to compound MIC for drug-sensitive Bacillus cereus ATCC 10876 by broth microdilution method; format: functional
Staphylococcus aureus [5] = experiment: Antibacterial activity against drug-sensitive Staphylococcus aureus ATCC 25923 by broth microdilution method; format: functional; procedure, shortened: as §1
Staphylococcus aureus [6] = experiment: Ratio of MBC to MIC for methicillin-resistant Staphylococcus aureus ATCC 14001; format: functional
Procedure, shortened: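 Broth microdilution following CLSI recommendations. MIC was the lowest concentration with no visible growth. MBC was the lowest concentration giving a >99.9% reduction in CFU relative to the initial inoculum. The ratio was taken from these two values.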

Staphylococcus aureus [7] = experiment: Antibacterial activity against methicillin-resistant Staphylococcus aureus ATCC 14001 by broth microdilution method; format: functional
Procedure, shortened: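 Broth microdilution following CLSI recommendations. MIC was read as the lowest concentration giving no visible growth. Ampicillin, cefuroxime and vancomycin were the reference antibacterials.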

Staphylococcus aureus [8] = experiment: Antibacterial activity against drug-sensitive Staphylococcus aureus ATCC 6538 by broth microdilution method; format: functional; procedure, shortened: as §1
Pseudomonas aeruginosa = experiment: Antibacterial activity against drug-sensitive Pseudomonas aeruginosa ATCC 9027 by broth microdilution method; format: functional, organism-based; procedure, shortened: as §1
[9] = tested on: Staphylococcus epidermidis; experiment: Antibacterial activity against drug-sensitive Staphylococcus epidermidis ATCC 12228 by broth microdilution method; format: functional; procedure, shortened: as §1
Bacillus subtilis [10] = experiment: Ratio of ampicillin MIC to compound MIC for drug-sensitive Bacillus subtilis ATCC 6633 by broth microdilution method; format: functional

Compound | MBC (Micrococcus luteus) | MIC (Micrococcus luteus) | MBC (Bacillus cereus [2]) | MIC (Bacillus cereus [2]) | Activity (Klebsiella pneumoniae) | Activity (Escherichia coli) | MBC (Bacillus subtilis [3]) | MIC (Bacillus subtilis [3]) | Activity (Proteus mirabilis) | Ratio (Bacillus cereus [4]) | MBC (Staphylococcus aureus [5]) | MIC (Staphylococcus aureus [5]) | Ratio (Staphylococcus aureus [6]) | MBC (Staphylococcus aureus [7]) | MIC (Staphylococcus aureus [7]) | MBC (Staphylococcus aureus [8]) | MIC (Staphylococcus aureus [8]) | Activity (Pseudomonas aeruginosa) | MBC [9] | MIC [9] | also measured
Clc1cccc(-c2nnc3sc(Nc4ccc(Br)cc4)nn23)c1 | 3.91 µg/mL (≈ 9.61 µM) | 3.91 µg/mL (≈ 9.61 µM) | 31.2 µg/mL (≈ 76.8 µM) | 15.6 µg/mL (≈ 38.4 µM) | inactive | inactive | 1.95 µg/mL (≈ 4.79 µM) | 1.95 µg/mL (≈ 4.79 µM) | inactive | 4 | 31.2 µg/mL (≈ 76.8 µM) | 0.98 µg/mL (≈ 2.41 µM) | 128 | 125 µg/mL (≈ 307 µM) | 0.98 µg/mL (≈ 2.41 µM) | 31.2 µg/mL (≈ 76.8 µM) | 0.49 µg/mL (≈ 1.2 µM) | inactive | 3.91 µg/mL (≈ 9.61 µM) | 0.98 µg/mL (≈ 2.41 µM) | Ratio (Bacillus cereus [1]): 2
Clc1ccc(Nc2nn3c(-c4ccccc4Cl)nnc3s2)cc1 | 15.6 µg/mL (≈ 43.1 µM) | 7.81 µg/mL (≈ 21.6 µM) | 3.91 µg/mL (≈ 10.8 µM) | 3.91 µg/mL (≈ 10.8 µM) | inactive | inactive | 15.6 µg/mL (≈ 43.1 µM) | 3.91 µg/mL (≈ 10.8 µM) | inactive | 16 | 31.2 µg/mL (≈ 86.3 µM) | 15.6 µg/mL (≈ 43.1 µM) | 32 | 62.5 µg/mL (≈ 173 µM) | 1.95 µg/mL (≈ 5.38 µM) | 15.6 µg/mL (≈ 43.1 µM) | 15.6 µg/mL (≈ 43.1 µM) | inactive | 15.6 µg/mL (≈ 43.1 µM) | 3.91 µg/mL (≈ 10.8 µM) | Ratio (Bacillus cereus [1]): 8; Ratio (Bacillus subtilis [10]): 4
Clc1ccc(Nc2nn3c(-c4ccc(Cl)cc4)nnc3s2)cc1 | 31.2 µg/mL (≈ 86.3 µM) | 15.6 µg/mL (≈ 43.1 µM) | 31.2 µg/mL (≈ 86.3 µM) | 7.81 µg/mL (≈ 21.6 µM) | inactive | inactive | 7.81 µg/mL (≈ 21.6 µM) | 3.91 µg/mL (≈ 10.8 µM) | inactive | 8 | 62.5 µg/mL (≈ 173 µM) | 3.91 µg/mL (≈ 10.8 µM) | 8 | 62.5 µg/mL (≈ 173 µM) | 7.81 µg/mL (≈ 21.6 µM) | 62.5 µg/mL (≈ 173 µM) | 0.98 µg/mL (≈ 2.71 µM) | inactive | 15.6 µg/mL (≈ 43.1 µM) | 3.91 µg/mL (≈ 10.8 µM) | Ratio (Bacillus subtilis [10]): 4
CC1(C)S[C@@H]2[C@H](NC(=O)[C@H](N)c3ccccc3)C(=O)N2[C@H]1C(=O)O [AMPICILLIN] | – | – | – | 62.5 µg/mL (≈ 179 µM) | – | – | – | – | – | – | – | – | – | – | – | – | – | – | – | – | –
Clc1ccc(Nc2nn3c(-c4ccccc4)nnc3s2)cc1 | 15.6 µg/mL (≈ 47.7 µM) | 7.81 µg/mL (≈ 23.8 µM) | 15.6 µg/mL (≈ 47.7 µM) | 15.6 µg/mL (≈ 47.7 µM) | inactive | inactive | 7.81 µg/mL (≈ 23.8 µM) | 1.95 µg/mL (≈ 5.95 µM) | inactive | 4 | 31.2 µg/mL (≈ 95.3 µM) | 3.91 µg/mL (≈ 11.9 µM) | 32 | 62.5 µg/mL (≈ 191 µM) | 1.95 µg/mL (≈ 5.95 µM) | 31.2 µg/mL (≈ 95.3 µM) | 15.6 µg/mL (≈ 47.7 µM) | inactive | 3.91 µg/mL (≈ 11.9 µM) | 0.98 µg/mL (≈ 2.99 µM) | Ratio (Bacillus cereus [1]): 2; Ratio (Bacillus subtilis [10]): 8
Brc1ccc(Nc2nn3c(-c4ccccc4)nnc3s2)cc1 | 7.81 µg/mL (≈ 21 µM) | 3.91 µg/mL (≈ 10.5 µM) | 15.6 µg/mL (≈ 42 µM) | 15.6 µg/mL (≈ 42 µM) | inactive | inactive | 1.91 µg/mL (≈ 5.13 µM) | 0.98 µg/mL (≈ 2.63 µM) | inactive | 4 | 31.2 µg/mL (≈ 83.9 µM) | 0.98 µg/mL (≈ 2.63 µM) | 8 | 62.5 µg/mL (≈ 168 µM) | 7.81 µg/mL (≈ 21 µM) | 125 µg/mL (≈ 336 µM) | 15.6 µg/mL (≈ 42 µM) | inactive | 0.98 µg/mL (≈ 2.63 µM) | 0.49 µg/mL (≈ 1.32 µM) | Ratio (Bacillus cereus [1]): 2; Ratio (Bacillus subtilis [10]): 16
CN[C@H](CC(C)C)C(=O)N[C@H]1C(=O)N[C@@H](CC(N)=O)C(=O)N[C@H]2C(=O)N[C@H]3C(=O)N[C@H](C(=O)N[C@H](C(=O)O)c4cc(O)cc(O)c4-c4cc3ccc4O)[C@H](O)c3ccc(c(Cl)c3)Oc3cc2cc(c3O[C@@H]2O[C@H](CO)[C@@H](O)[C@H](O)[C@H]2O[C@H]2C[C@](C)(N)[C@H](O)[C@H](C)O2)Oc2ccc(cc2Cl)[C@H]1O [VANCOMYCIN] | 0.49 µg/mL (≈ 0.338 µM) | 0.25 µg/mL (≈ 0.173 µM) | 31.2 µg/mL (≈ 21.6 µM) | 0.98 µg/mL (≈ 0.676 µM) | – | – | 0.49 µg/mL (≈ 0.338 µM) | 0.25 µg/mL (≈ 0.173 µM) | – | – | 7.81 µg/mL (≈ 5.39 µM) | 0.98 µg/mL (≈ 0.676 µM) | 4 | 3.91 µg/mL (≈ 2.7 µM) | 0.98 µg/mL (≈ 0.676 µM) | 1.95 µg/mL (≈ 1.35 µM) | 0.49 µg/mL (≈ 0.338 µM) | – | 1.95 µg/mL (≈ 1.35 µM) | 0.98 µg/mL (≈ 0.676 µM) | –
Clc1ccc(-c2nnc3sc(Nc4ccc(Br)cc4)nn23)cc1 | 15.6 µg/mL (≈ 38.4 µM) | 15.6 µg/mL (≈ 38.4 µM) | 15.6 µg/mL (≈ 38.4 µM) | 15.6 µg/mL (≈ 38.4 µM) | inactive | inactive | 1.95 µg/mL (≈ 4.79 µM) | 1.95 µg/mL (≈ 4.79 µM) | inactive | 4 | 31.2 µg/mL (≈ 76.8 µM) | 1.95 µg/mL (≈ 4.79 µM) | 16 | 125 µg/mL (≈ 307 µM) | 7.81 µg/mL (≈ 19.2 µM) | 31.2 µg/mL (≈ 76.8 µM) | 0.98 µg/mL (≈ 2.41 µM) | inactive | 1.95 µg/mL (≈ 4.79 µM) | 1.95 µg/mL (≈ 4.79 µM) | Ratio (Bacillus cereus [1]): 2; Ratio (Bacillus subtilis [10]): 8
CO/N=C(\C(=O)N[C@@H]1C(=O)N2C(C(=O)O)=C(COC(N)=O)CS[C@H]12)c1ccco1 [CEFUROXIME] | – | 0.98 µg/mL (≈ 2.31 µM) | – | 31.2 µg/mL (≈ 73.6 µM) | – | – | – | 15.6 µg/mL (≈ 36.8 µM) | – | – | – | 0.49 µg/mL (≈ 1.15 µM) | – | – | – | – | 0.98 µg/mL (≈ 2.31 µM) | – | – | 0.24 µg/mL (≈ 0.566 µM) | –
Clc1ccccc1-c1nnc2sc(Nc3ccc(Br)cc3)nn12 | 7.81 µg/mL (≈ 19.2 µM) | 7.81 µg/mL (≈ 19.2 µM) | 15.6 µg/mL (≈ 38.4 µM) | 7.81 µg/mL (≈ 19.2 µM) | inactive | inactive | 15.6 µg/mL (≈ 38.4 µM) | 1.95 µg/mL (≈ 4.79 µM) | inactive | 8 | 15.6 µg/mL (≈ 38.4 µM) | 1.95 µg/mL (≈ 4.79 µM) | 8 | 15.6 µg/mL (≈ 38.4 µM) | 1.95 µg/mL (≈ 4.79 µM) | 62.5 µg/mL (≈ 154 µM) | 7.81 µg/mL (≈ 19.2 µM) | inactive | 3.91 µg/mL (≈ 9.61 µM) | 0.98 µg/mL (≈ 2.41 µM) | Ratio (Bacillus subtilis [10]): 8
Clc1ccc(Nc2nn3c(-c4cccc(Cl)c4)nnc3s2)cc1 | 3.91 µg/mL (≈ 10.8 µM) | 3.91 µg/mL (≈ 10.8 µM) | 15.6 µg/mL (≈ 43.1 µM) | 7.81 µg/mL (≈ 21.6 µM) | inactive | inactive | 1.95 µg/mL (≈ 5.38 µM) | 1.95 µg/mL (≈ 5.38 µM) | inactive | 8 | 31.2 µg/mL (≈ 86.3 µM) | 1.95 µg/mL (≈ 5.38 µM) | 64 | 62.5 µg/mL (≈ 173 µM) | 0.98 µg/mL (≈ 2.71 µM) | 31.2 µg/mL (≈ 86.3 µM) | 0.49 µg/mL (≈ 1.35 µM) | inactive | 3.91 µg/mL (≈ 10.8 µM) | 0.98 µg/mL (≈ 2.71 µM) | Ratio (Bacillus cereus [1]): 4; Ratio (Bacillus subtilis [10]): 8
